{"source": "ChEMBL document CHEMBL1926607", "about": "(J Med Chem, 2011)", "key": {"[1]": {"target": "T1, 5-hydroxytryptamine receptor 1A (Homo sapiens) (UniProt P08908)", "T1 sequence (whole entry)": "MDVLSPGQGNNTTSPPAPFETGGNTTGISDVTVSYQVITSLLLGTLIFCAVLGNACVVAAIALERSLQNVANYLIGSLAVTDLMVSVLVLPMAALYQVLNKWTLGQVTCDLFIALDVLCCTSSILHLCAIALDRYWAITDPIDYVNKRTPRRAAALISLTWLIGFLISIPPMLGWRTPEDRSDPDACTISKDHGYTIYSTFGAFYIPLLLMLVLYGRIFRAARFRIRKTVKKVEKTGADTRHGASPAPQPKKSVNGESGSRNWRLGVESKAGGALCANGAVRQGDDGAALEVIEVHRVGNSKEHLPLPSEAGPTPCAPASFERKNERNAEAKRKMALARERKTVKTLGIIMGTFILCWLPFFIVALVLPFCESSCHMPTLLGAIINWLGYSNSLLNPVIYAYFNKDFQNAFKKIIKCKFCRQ", "assay": "Agonist activity at human 5HT1A receptor expressed in human HeLa cells assessed as inhibition of forskolin-stimulated cAMP production pretreated 20 mins before forskolin challenge measured after 2 hrs by RIA relative to control", "format": "functional, cell-based"}, "[2]": {"target": "T2, Adrenergic receptor alpha-1 (Rattus norvegicus, UniProt P15823+P23944+P43140)", "T2 sequence (P15823 whole entry)": "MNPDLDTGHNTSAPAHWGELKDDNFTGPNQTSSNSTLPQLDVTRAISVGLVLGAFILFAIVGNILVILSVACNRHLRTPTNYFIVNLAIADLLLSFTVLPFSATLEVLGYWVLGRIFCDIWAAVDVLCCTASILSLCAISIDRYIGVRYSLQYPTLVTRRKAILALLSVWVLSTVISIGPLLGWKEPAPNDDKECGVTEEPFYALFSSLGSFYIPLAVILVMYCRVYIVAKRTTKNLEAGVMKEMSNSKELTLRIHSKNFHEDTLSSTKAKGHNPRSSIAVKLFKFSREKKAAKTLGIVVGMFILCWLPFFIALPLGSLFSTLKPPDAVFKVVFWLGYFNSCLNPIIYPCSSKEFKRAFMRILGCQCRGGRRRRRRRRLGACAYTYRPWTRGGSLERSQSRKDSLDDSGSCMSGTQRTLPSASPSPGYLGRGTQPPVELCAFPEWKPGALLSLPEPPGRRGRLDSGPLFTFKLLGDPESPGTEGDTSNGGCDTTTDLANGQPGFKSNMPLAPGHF", "T2 sequence (P23944 whole entry)": "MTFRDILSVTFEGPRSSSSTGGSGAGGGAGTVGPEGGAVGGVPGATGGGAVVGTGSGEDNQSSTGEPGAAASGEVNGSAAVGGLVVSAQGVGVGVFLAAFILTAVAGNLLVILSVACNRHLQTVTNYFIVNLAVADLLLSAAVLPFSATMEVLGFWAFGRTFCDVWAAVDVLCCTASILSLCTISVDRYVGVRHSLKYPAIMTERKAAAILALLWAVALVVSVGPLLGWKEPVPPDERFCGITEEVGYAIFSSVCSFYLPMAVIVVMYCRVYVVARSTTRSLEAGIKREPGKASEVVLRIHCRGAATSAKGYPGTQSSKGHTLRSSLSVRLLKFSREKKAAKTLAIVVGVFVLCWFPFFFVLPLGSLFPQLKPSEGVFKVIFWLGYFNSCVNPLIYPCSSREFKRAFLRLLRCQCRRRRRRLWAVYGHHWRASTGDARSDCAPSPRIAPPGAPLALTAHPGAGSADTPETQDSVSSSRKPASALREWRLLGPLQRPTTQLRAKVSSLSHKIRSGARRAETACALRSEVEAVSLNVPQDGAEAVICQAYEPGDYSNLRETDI", "T2 sequence (P43140 whole entry)": "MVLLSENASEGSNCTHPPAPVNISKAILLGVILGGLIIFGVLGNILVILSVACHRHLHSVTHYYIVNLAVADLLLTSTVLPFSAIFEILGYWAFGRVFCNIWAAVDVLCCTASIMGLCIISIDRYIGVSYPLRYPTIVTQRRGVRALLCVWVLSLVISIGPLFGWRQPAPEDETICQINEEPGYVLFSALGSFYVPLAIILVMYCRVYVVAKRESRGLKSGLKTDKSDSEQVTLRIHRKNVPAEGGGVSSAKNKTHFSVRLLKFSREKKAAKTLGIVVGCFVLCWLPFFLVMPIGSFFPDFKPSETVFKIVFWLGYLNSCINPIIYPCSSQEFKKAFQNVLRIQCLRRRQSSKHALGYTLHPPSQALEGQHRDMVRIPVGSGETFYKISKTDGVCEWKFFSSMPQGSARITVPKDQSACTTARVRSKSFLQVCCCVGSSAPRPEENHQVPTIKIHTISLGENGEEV", "assay": "Displacement of [3H]prazosin from alpha1 adrenoceptor in Sprague-Dawley albinus rat cerebral cortex membranes after 30 mins", "format": "cell membranes, Membrane", "method_in_brief": "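Rat cerebral cortex membranes (about 250 μg protein; male Sprague–Dawley, 180–200 g) in 50 mM Tris-HCl with 10 mM MgCl2, pH 7.4. Incubation was 30 min at 25 °C with 0.2 nM [3H]prazosin and six competitor concentrations. Nonspecific binding was set with 10 μM phentolamine.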"}, "[3]": {"target": "T3, 5-hydroxytryptamine receptor 1A (Homo sapiens, UniProt P08908)", "T3 sequence (P08908 whole entry)": "T1 sequence (whole entry)", "assay": "Agonist activity at human 5HT1A receptor expressed in human HeLa cells assessed as inhibition of forskolin-stimulated cAMP production […] measured after 2 hrs by RIA", "format": "functional, cell-based", "method_in_brief": "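HeLa cells stably expressing the h5-HT1AR, grown in DMEM with 2 mM glutamine, 1 mM pyruvate and 10% heat-inactivated FCS, and used after 2–3 days at about 7.5 × 10^4 cells/well. After a PBS wash, cells were incubated 10 min in PBS with 0.5 mM isobutylmethylxanthine and 10 μM forskolin, with or without compound. The reaction was stopped with ice-cold ethanol, extracted 2 h and lyophilized; cAMP was measured by RIA.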"}, "[4]": {"target": "T4, 5-hydroxytryptamine receptor 1A (Rattus norvegicus, UniProt P19327)", "T4 sequence (P19327 whole entry)": "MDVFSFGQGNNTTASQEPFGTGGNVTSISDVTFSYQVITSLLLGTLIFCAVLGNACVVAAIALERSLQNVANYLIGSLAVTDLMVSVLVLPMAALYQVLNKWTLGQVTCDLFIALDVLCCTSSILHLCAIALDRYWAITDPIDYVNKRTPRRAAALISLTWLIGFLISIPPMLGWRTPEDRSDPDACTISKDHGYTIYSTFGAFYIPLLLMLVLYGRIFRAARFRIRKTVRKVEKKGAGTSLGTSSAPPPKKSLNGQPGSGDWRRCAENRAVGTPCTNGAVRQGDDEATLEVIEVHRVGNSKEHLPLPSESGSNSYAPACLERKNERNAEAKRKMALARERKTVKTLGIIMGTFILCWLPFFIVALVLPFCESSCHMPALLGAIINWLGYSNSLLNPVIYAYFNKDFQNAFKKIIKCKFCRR", "assay": "Displacement of [3H]-8-OH-DPAT from 5-HT1A receptor in Sprague-Dawley albinus rat cerebral cortex membranes after 15 mins", "format": "cell membranes, Membrane"}, "[5]": {"target": "5-hydroxytryptamine receptor 4 (Rattus norvegicus, UniProt Q62758)", "sequence (Q62758 whole entry)": "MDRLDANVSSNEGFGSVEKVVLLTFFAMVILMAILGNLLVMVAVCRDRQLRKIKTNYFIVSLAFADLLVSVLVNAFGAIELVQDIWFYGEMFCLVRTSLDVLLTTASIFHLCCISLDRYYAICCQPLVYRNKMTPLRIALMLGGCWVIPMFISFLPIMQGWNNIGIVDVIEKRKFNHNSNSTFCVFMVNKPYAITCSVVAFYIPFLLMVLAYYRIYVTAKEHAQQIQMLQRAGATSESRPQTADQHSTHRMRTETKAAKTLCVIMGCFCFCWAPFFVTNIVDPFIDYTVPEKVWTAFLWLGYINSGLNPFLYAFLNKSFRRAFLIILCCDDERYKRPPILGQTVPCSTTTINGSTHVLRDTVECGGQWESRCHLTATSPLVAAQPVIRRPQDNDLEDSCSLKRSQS", "assay": "Displacement of [3H]GR113808 from 5HT4 receptor in Sprague-Dawley albinus rat striatal membranes after 30 mins by scintillation counting", "format": "cell membranes, Membrane"}}, "note": "pEC50, pKi: −log10 of the molar value."}
{"smiles": "Cl.O=C1C2CCCN2C(=O)CN1CCCCNCC1CCc2ccccc2O1", "note": "(stereo not given)", "values": [{"measurement": "Emax", "setting": "[1]", "result": 87.6, "unit": "%"}, {"measurement": "Ki", "setting": "[2]", "result": 107, "unit": "nM"}, {"measurement": "pEC50", "setting": "[3]", "result": 6.91}, {"measurement": "pKi", "setting": "[4]", "result": 7.68}, {"measurement": "pKi", "setting": "[5]", "result": "< 6.00"}]}
